According to ChEMBL document CHEMBL1131058, “Studies on quinazolines and 1,2,4-benzothiadiazine 1,1-dioxides. 8.1, 2 synthesis and pharmacological evaluation of tricyclic fused quinazolines and 1,2,4-benzothiadiazine 1,1-dioxides as potential alpha1-adrenoceptor antagonists” (J Med Chem, 1998):

What was measured:
[1] = target: T1, 5-hydroxytryptamine receptor 1A (Rattus norvegicus, UniProt P19327); assay: Compound is evaluated for binding affinity towards 5-hydroxytryptamine 1A receptor using [3H]-8-OH- -DPAT in rat brain cortex; format: tissue-based
T1 sequence (P19327 whole entry): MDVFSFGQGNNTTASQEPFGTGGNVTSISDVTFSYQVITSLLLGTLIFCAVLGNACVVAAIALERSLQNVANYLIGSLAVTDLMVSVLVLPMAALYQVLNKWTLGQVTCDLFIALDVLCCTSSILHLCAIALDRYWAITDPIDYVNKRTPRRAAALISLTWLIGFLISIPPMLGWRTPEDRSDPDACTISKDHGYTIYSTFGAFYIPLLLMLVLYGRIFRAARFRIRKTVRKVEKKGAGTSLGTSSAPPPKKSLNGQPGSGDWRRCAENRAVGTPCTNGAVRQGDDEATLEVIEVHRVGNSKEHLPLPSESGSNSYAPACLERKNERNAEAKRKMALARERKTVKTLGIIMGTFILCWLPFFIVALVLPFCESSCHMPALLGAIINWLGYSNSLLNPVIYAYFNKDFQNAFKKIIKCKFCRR
Method in brief: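 Contract radioligand competition binding. Sources: 5-HT1 and 5-HT1A in rat brain cortex; 5-HT2 and σ2 in rat brain; σ in guinea pig brain; D2, rhD2 and rhD3 in CHO cells with [³H]spiperone; H1 in guinea pig lung with [³H]pyrilamine. Inhibition constants reported; no constant given where inhibition at 10 µM was below 50%.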

D(3) dopamine receptor = D(3) dopamine receptor (Homo sapiens, UniProt P35462); assay: Compound is evaluated for binding affinity towards recombinant human Dopamine receptor D3 using [3H]spiperone in CHO cells at 10 uM; format: cell-based
Method in brief: (§1)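 Single-concentration screen at 10 µM in contract radioligand binding assays. Records whether inhibition of specific radioligand binding stayed below 50%.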

[2] = target: Serotonin 1 (5-HT1) receptor (Rattus norvegicus) (UniProt P28564+P30940+P19327+P28565); assay: Compound is evaluated for binding affinity towards 5-hydroxytryptamine 1 receptor using [3H]5-HT in rat brain cortex at 10 uM; format: tissue-based; method in brief: as §1
[3] = target: T2, Adrenergic receptor alpha-2 (Rattus norvegicus, UniProt P22086+P19328+P22909); assay: Displacement of clonidine from Alpha-2 adrenergic receptor in rat brain cortex; format: tissue-based
T2 sequence (P22086 whole entry): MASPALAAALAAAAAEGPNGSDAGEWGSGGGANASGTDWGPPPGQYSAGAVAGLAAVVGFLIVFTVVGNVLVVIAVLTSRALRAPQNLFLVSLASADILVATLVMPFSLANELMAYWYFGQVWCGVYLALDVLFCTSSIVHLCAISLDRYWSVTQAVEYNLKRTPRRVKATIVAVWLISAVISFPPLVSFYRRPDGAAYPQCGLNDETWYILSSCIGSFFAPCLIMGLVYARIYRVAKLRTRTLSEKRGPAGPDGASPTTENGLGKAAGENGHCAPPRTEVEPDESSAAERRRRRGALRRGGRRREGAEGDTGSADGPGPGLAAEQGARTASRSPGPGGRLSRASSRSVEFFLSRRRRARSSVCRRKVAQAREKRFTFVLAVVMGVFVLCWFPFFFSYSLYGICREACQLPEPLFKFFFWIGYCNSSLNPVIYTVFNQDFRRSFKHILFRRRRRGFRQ
T2 sequence (P19328 whole entry): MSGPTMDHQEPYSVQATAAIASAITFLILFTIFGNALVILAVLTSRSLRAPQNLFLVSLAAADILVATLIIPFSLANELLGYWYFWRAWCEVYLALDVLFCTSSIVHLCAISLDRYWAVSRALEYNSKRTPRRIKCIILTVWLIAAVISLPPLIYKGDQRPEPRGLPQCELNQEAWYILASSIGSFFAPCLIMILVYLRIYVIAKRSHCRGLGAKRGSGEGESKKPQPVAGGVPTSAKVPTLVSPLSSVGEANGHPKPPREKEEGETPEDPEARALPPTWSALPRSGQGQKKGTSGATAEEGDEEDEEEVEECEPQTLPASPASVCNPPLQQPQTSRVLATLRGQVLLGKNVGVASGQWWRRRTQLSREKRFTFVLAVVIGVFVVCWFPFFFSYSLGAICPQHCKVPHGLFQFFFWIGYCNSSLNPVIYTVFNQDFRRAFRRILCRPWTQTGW
T2 sequence (P22909 whole entry): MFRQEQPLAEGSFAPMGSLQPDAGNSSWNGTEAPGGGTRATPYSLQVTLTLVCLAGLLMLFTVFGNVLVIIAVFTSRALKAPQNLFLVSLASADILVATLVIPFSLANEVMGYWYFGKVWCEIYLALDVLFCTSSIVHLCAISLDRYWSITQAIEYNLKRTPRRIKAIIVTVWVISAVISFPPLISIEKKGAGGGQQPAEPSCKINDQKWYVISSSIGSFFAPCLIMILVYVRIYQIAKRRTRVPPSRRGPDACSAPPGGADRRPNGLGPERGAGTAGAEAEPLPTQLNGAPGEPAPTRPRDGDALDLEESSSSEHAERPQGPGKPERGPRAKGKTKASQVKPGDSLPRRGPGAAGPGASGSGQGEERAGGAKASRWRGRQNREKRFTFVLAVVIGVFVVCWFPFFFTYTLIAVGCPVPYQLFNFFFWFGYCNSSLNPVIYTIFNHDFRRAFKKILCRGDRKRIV
Method in brief: (§2)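 α2 competition binding run in triplicate with 1 nM [³H]clonidine plus 10 mM MgCl₂ in Tris pH 7.4, 30 min at room temperature. Test compounds at 1-100 µM. Nonspecific binding defined with 10 µM clonidine. Membranes collected on GF/B filters and washed twice with cold Tris. Protein 300-400 µg per assay. Ki given as mean ± SEM of 3-6 experiments.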

[4] = target: Histamine H1 receptor (Cavia porcellus) (UniProt P31389); assay: Compound is evaluated for binding affinity towards Histamine H1 receptor using [3H]pyrilamine in guinea pig lung at 10 uM; format: tissue-based; method in brief: as §1
[5] = target: T2, Adrenergic receptor alpha-2; assay: Displacement of clonidine from Alpha-2 adrenergic receptor of rat cortical membranes; format: cell membranes, Membrane; method in brief: as §2
[6] = target: T3, Alpha-2B adrenergic receptor (Homo sapiens, UniProt P18089); assay: Compound is evaluated for binding affinity towards Alpha-2B adrenergic receptor using [3H]yohimbine
T3 sequence (P18089 whole entry): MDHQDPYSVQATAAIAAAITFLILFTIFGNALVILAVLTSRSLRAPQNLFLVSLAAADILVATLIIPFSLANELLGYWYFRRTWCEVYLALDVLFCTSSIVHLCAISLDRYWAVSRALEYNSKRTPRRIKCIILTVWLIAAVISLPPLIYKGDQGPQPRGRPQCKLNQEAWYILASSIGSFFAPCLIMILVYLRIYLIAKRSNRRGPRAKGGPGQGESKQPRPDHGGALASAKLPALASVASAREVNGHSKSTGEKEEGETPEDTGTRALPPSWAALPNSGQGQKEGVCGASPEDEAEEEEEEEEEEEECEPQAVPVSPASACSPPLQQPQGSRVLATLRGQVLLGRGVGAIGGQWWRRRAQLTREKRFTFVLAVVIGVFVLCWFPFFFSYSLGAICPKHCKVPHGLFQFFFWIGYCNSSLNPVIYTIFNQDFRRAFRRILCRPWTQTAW

Sequence of Histamine H1 receptor (Cavia porcellus) (P31389 whole entry): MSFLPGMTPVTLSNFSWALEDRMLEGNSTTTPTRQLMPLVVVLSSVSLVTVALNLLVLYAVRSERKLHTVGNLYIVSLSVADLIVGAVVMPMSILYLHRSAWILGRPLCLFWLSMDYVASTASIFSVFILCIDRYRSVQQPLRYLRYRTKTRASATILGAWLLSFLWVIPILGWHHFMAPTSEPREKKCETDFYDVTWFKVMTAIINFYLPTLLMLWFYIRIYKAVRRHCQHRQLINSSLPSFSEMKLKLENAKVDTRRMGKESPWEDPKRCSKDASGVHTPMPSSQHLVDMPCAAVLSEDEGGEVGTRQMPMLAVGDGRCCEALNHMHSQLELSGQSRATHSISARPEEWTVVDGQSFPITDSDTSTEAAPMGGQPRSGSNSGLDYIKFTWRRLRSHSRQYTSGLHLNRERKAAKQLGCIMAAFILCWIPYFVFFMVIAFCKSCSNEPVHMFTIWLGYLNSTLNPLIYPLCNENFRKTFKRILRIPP
Sequence of D(3) dopamine receptor (P35462 whole entry): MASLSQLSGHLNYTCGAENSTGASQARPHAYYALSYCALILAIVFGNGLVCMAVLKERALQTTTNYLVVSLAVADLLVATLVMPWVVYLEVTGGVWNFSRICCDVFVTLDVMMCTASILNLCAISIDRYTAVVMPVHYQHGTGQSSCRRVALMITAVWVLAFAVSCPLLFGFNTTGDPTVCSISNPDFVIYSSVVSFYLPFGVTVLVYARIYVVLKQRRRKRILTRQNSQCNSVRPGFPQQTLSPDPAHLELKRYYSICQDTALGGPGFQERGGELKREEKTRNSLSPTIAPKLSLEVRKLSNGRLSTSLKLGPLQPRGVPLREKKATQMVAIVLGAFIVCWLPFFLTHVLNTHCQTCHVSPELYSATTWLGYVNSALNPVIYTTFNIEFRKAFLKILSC

| Compound | Ki [1] | inhibition (D(3) dopamine receptor) | inhibition [2] | Ki [3] | inhibition [4] | Ki [5] | Ki [6] |
| --- | --- | --- | --- | --- | --- | --- | --- |
| COc1ccccc1N1CCN(Cc2cnc3c4ccccc4nc(O)n23)CC1 | 4000 nM | < 50% | < 50% | 7830 nM | < 50% |  |  |
| COc1ccccc1N1CCN(Cc2cn3c(O)nc4ccccc4c3n2)CC1 |  | < 50% | < 50% | 6760 nM | < 50% |  |  |
| COc1ccccc1N1CCN(C[C@H]2CN=C3c4ccccc4N=C(SC)N32)CC1 |  |  |  |  |  | 3500 nM | 376 nM |
| COc1ccccc1N1CCN(CC2CN=C3c4ccccc4N=C(SC)N32)CC1 (stereo not given) | 237 nM |  |  |  |  | 970 nM |  |
| COc1ccccc1N1CCN(C[C@@H]2CN=C3c4ccccc4N=C(SC)N32)CC1 |  |  |  |  |  | 9000 nM |  |
| COc1ccccc1N1CCN(C[C@@H]2CN=C3c4ccccc4NC(=O)N32)CC1 |  |  |  |  |  | > 10000 nM | 9300 nM |
| COc1ccccc1N1CCN(CC2CN3C(=O)Nc4ccccc4C3=N2)CC1 (stereo not given) | 238 nM |  |  |  |  | 230 nM | 253 nM |
| Oc1nc2ccccc2c2ncc(CN3CCN(c4ccccc4Cl)CC3)n12 |  | < 50% | < 50% | 2720 nM | < 50% |  |  |
| COc1ccccc1N1CCN(C[C@H]2CN=C3c4ccccc4NC(=O)N32)CC1 |  |  |  |  |  | 183 nM | 116 nM |
